We go through 15 compounds from ChEMBL document CHEMBL1125255, “Romazarit: a potential disease-modifying antirheumatic drug” (J Med Chem, 1991).

Data set [1] relates to Rattus norvegicus. The experiment in a line: Radiographic change was judged in the area of the tarsus region, using an arbitrary scoring system upon termination of the test (14 days dosing of 100 mg/kg) in a model of type II collagen arthritis in the rat. The class given is functional. Particulars: 336 h. The method in brief: (§1)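 Type II collagen arthritis rats, eight per group, oral sodium salts daily from grouping (day 1). Hind limbs X-rayed post mortem. Tibia/talus and tarsus damage scored 0–3 per foot by two observers and averaged; left and right summed (max 6). Compared with arthritic controls by Mann–Whitney U test.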

Data set [2] concerns Rattus norvegicus. In words: Compound was evaluated in developing adjuvant arthritis model rats for its effect on paw edema. In kind it is functional. On the set-up: concentration or dose not given beside the values. The method in brief: (§2)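 Female Allen and Hanbury hooded rats, five per group. Right hind paw injected sc on day 0 with heat-killed M. tuberculosis in paraffin oil (5 mg/mL). Compounds given orally as sodium salts in water. Paw volumes of both hind paws measured days 1–4, 1 h after dosing. Percent inhibition taken from area under the curve of the between-paw volume difference.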

For data set [3], the system named is Rattus norvegicus. In words: Radiographic change was judged in the area of the talus joint, using an arbitrary scoring system upon termination of the test (14 days dosing of 100 mg/kg) in a model of type II collagen arthritis in the rat. The class given is functional. Particulars: 336 h. The method in brief:
as §1

Data set [4] can be described thus: Partition coefficient (logP). In kind it is physicochemical. Particulars: octanol/water. The gist of the method:
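Compound dissolved in disodium hydrogen phosphate/citric acid buffer pH 7.4 and partitioned against equal volume octan-1-ol. Buffer-phase UV absorbance read before and after partitioning near λmax. P′ from the octanol:buffer absorbance ratio.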

Data set [5] concerns Rattus norvegicus. In words: Hepatic effect assessed by increase in liver weight after 14 days of dosing at 100 mg/kg orally. In kind it is functional. The method in brief: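 Type II collagen arthritis rats, eight per group, daily oral dosing as sodium salts in water for 14 days. Liver weight recorded at termination and expressed as percentage change versus normal animals.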

Data set [6] is filed under the species Rattus norvegicus. The experiment in a line: Percent decrease in serum haptoglobin evaluated in a developing adjuvant arthritis model rats.
Data set [7] deals with Rattus norvegicus. The experiment in a line: Hepatic effect assessed by increase in catalase levels after 14 days of dosing at 100 mg/kg orally. The class given is functional. The method in brief:
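Type II collagen arthritis rats, eight per group, given oral sodium salts daily for 14 days. At termination liver homogenized in ice-cold 0.25 M sucrose and spun 2000 rpm 10 min. Catalase followed by decline in A240 from H2O2 breakdown, expressed as first-order rate constant K. Result given as % change versus normals.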

The species entered for data set [8] is Rattus norvegicus. In words: Percent decrease in serum haptoglobin evaluated in a developing adjuvant arthritis model rats; No significant effect.
For data set [9], the system named is Rattus norvegicus. In words: Compound was evaluated in developing adjuvant arthritis model rats for its effect on paw edema; No significant effect. The class given is functional, organism-based. The method in brief:
as §2

Calls of active or inactive are those of the source. The rule behind the calls is not given here.

As to `CC(C)(OCc1ncc(-c2ccc(Cl)cc2)o1)C(=O)O`, the inhibition in vivo at 100 mg/kg amounted to 24% in [1] and 36% in data set [3]. The Inhibition in data set [2] is reported as 40%. This compound also had a logP in [4] of 0.15. Further, the Change in [5] is given as 3%; in data set [7], -10%. Further, the Decrease in data set [6] came to 17%.

Turning to `CC(C)(OCc1cnc(-c2ccc(Cl)cc2)o1)C(=O)O`, in [8], the Decrease entry is “inactive”. For the same compound, the inhibition in vivo at 100 mg/kg was 41% in [1] and 42% in data set [3]. Further, the Inhibition in data set [2] is 33%. For the same compound, the logP in data set [4] was determined as 0.11. Moreover, the Change worked out at 16% in data set [5] and 11% in [7].

Take `CC(C)(OCc1ccc(-c2ccc(Cl)cc2)nn1)C(=O)O`: the Decrease result in [8] is “inactive”. Besides, in data set [9], the inhibition result is “inactive”. In [4], this compound displayed a logP of -0.15.

Turning to `CC(C)(OCc1csc(-c2ccc(Cl)cc2)n1)C(=O)O`, in [2], the Inhibition is reported as 81%. The same compound displayed a logP in [4] of 0.66. For the same compound, in [6], the Decrease came out at 16%.

Turning to `CC(C)(OCc1coc2ccc(Cl)cc12)C(=O)O`, the Decrease result in data set [8] is “inactive”. The inhibition result in [9] was “inactive”. The logP in [4] was -0.54.

For `CC(C)(OCc1cc(-c2ccc(Cl)cc2)[nH]n1)C(=O)O`, the Decrease result in [8] was “inactive”. Further, the inhibition entry in data set [9] was “inactive”. The logP in [4] was determined as 0.36.

For the compound `Cc1oc(-c2ccc(Cl)cc2)nc1COC(C)(C)C(=O)O`, the Decrease entry in data set [8] is “inactive”. Further, the values for the inhibition in vivo at 100 mg/kg in data set [1] and in data set [3] were 54% and 65%, respectively. Besides, in data set [2], the Inhibition came out at 67%. Also, in data set [4], the logP came to 0.52. In addition, the results for the Change in [5] and in [7] were 2% and 60%, respectively.

Turning to `CC(C)(OCc1cc(-c2ccc(Cl)cc2)no1)C(=O)O`, the inhibition in vivo at 100 mg/kg turned out to be 47% in data set [1] and 60% in data set [3]. Also, the Inhibition in data set [2] was 72%. In data set [4], the logP stood at 0.36. The Change in data set [5] is on record as 47%; in data set [7] it was 73%. For the same compound, the Decrease in data set [6] is recorded as 37%.

Turning to `CC(C)(OCc1nc(-c2ccc(Cl)cc2)co1)C(=O)O`, the results for the inhibition in vivo at 100 mg/kg in data set [1] and in [3] were 39% and 63%, respectively. Also, in data set [2], the Inhibition is listed as 69%. For the same compound, in [4], the logP is 0.15. Further, the Change in data set [5] was 19%; in [7], 68%. The Decrease in data set [6] was found to be 9%.

For the compound `CC(C)(OCc1cccc(-c2ccc(Cl)cc2)n1)C(=O)O`, the Decrease result in [8] is “inactive”. For the same compound, the inhibition result in data set [9] is “inactive”. Further, the logP in data set [4] was 0.69.

With `CC(C)(OCc1ncsc1-c1ccc(Cl)cc1)C(=O)O`, in data set [8], the Decrease entry is “inactive”. For the same compound, the inhibition result in [9] is “inactive”. The logP in [4] amounted to 0.23.

Turning to `Cn1cc(-c2ccc(Cl)cc2)nc1COC(C)(C)C(=O)O`, the Decrease result in data set [8] was “inactive”. In addition, in [9], the inhibition entry is “inactive”. In [4], this compound came in with a logP of 0.08.

As to `CC(C)(OCc1coc(-c2ccc(Cl)cc2)n1)C(=O)O`, the figures for the inhibition in vivo at 100 mg/kg in [1] and in [3] were 44% and 59%, respectively. Further, the Inhibition in data set [2] was 84%. This compound also gave a logP in data set [4] of 0.23. Also, the results for the Change in [5] and in data set [7] were 19% and 52%, respectively. The Decrease in [6] amounted to 40%.

As to `CC(C)(OCc1cc2cc(Cl)ccc2o1)C(=O)O`, in [8], the Decrease result was “inactive”. Also, in data set [2], the Inhibition is given as 39%. For the same compound, the logP in [4] is -0.57.

As for `CC(C)(OCc1scnc1-c1ccc(Cl)cc1)C(=O)O`, the Decrease entry in data set [8] is “inactive”. The inhibition result in [9] was “inactive”. For the same compound, the logP in data set [4] turned out to be 0.23.

Usually inhibition in vivo stands for the share of the control response that was lost under treatment. The Inhibition is the percentage by which the read-out fell short of the control. By logP is commonly meant a log measure of how a compound divides between an organic and an aqueous phase.
